Results from ChEMBL document CHEMBL3414537, “Efficient synthesis and biological activity of Psammaplin A and its analogues as antitumor agents” (Eur J Med Chem, 2015).
Calls of active or inactive are those of the source. The calls are words filed in the database; no cut-off is given here.

Key:
A549 [1] = experiment: Cytotoxicity against human A549 cells by SRB assay; format: functional, cell-based
How it was run: (§1)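 Cells at 3.5 × 10^4 cells/mL in RPMI 1640 with 10% heat-inactivated FBS were exposed to a range of concentrations for 72 h. They were then TCA-fixed (10%) and stained with sulforhodamine B. Growth is expressed as % of solvent-treated control, and IC50 is obtained by non-linear regression. Means of ≥3 experiments.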

[2] = Cytotoxicity against human HCT116 cells by SRB assay; format: functional, cell-based; conditions: HCT-116; how it was run: as §1
A549 [3] = experiment: Antiproliferative activity against human A549 cells assessed as shrunken and sharp shape at 1.6 uM after 24 hrs by phase contrast microscopy; format: functional, cell-based
How it was run: (§2)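 A549 cells (RPMI 1640, 10% heat-inactivated FBS, 37 °C, 5% CO2) exposed to 0.2–1.6 µM for 24 h; TSA 0.4 µM run alongside. Cell shape examined by phase-contrast microscopy.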

A549 [4] = experiment: Antiproliferative activity against human A549 cells assessed as morphological changes after 24 hrs by phase contrast microscopy; format: functional, cell-based; how it was run: as §2
[5] = molecular target: T1, Histone deacetylase (Homo sapiens) (UniProt Q13547+O15379+Q9UBN7+Q92769+Q9UQL6+Q8WUI4+Q9BY41+Q96DB2+P56524+Q9UKV0+Q969S8); experiment: Inhibition of HDAC in human A549 cells after 24 hrs by fluorescence assay; format: cell-based
[6] = molecular target: T1, Histone deacetylase (Homo sapiens); experiment: Inhibition of HDAC in human A549 cells assessed as increase in acetylated histone 3 expression level after 24 hrs by western blotting analysis; format: cell-based
How it was run: (§3)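 After 24 h exposure (0.2–1.6 µM), A549 lysates were prepared in Tris-HCl pH 6.8/4% SDS buffer with protease and phosphatase inhibitors at 4 °C. Equal protein was separated by SDS-PAGE and transferred to PVDF. Membranes were blocked in 5% BSA/TBS-Tween for 2 h, incubated with primary antibody overnight at 4 °C, then HRP secondary for 1 h, with chemiluminescent detection.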

A549 [7] = experiment: Induction of phosphorylated AKT level in human A549 cells after 24 hrs by Western blotting analysis; format: cell-based; how it was run: as §3
A549 [8] = experiment: Induction of phosphorylated ERK level in human A549 cells after 24 hrs by Western blotting analysis; format: cell-based; how it was run: as §3
A549 [9] = experiment: Antitumor activity against human A549 cells xenografted in athymic BALB/c nu/nu mouse assessed as tumor growth inhibition at 15 mg/kg, ip administered thrice a week measured after 35 days relative to vehicle-treated control; format: functional; conditions: 840 h, route intraperitoneal, read-out: TGI
How it was run: (§4)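 Male BALB/c nu/nu mice (6 weeks) were implanted s.c. in the right flank with 1 × 10^7 A549 cells. Dosing started at tumor volume 50–60 mm3, with 6 mice per group. Treatment was 15 or 30 mg/kg i.p. three times weekly in 0.05% Tween-80/0.9% NaCl, with vehicle and paclitaxel 5 mg/kg controls. Tumor volume was followed to day 35, and end-point tumors were weighed.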

A549 [10] = experiment: Antitumor activity against human A549 cells xenografted in athymic BALB/c nu/nu mouse assessed as tumor growth inhibition at 30 mg/kg, ip administered thrice a week measured after 35 days relative to vehicle-treated control; format: functional; conditions: 840 h, route intraperitoneal, read-out: TGI; how it was run: as §4
A549 [11] = experiment: Antitumor activity against human A549 cells xenografted in athymic BALB/c nu/nu mouse assessed as reduction in tumor weight at 15 to 30 mg/kg, ip administered thrice a week measured after 35 days relative to vehicle-treated control; format: functional, organism-based; how it was run: as §4
Mus musculus = experiment: Toxicity in athymic BALB/c nu/nu mouse xenografted with human A549 cells assessed as change in body weight at 15 to 30 mg/kg, ip administered thrice a week measured after 35 days relative to vehicle-treated control; format: organism-based; parameters: dose 15-30 mg/kg, route intraperitoneal; conditions: in vivo, 840 h
A549 [12] = experiment: Antitumor activity against human A549 cells xenografted in athymic BALB/c nu/nu mouse assessed as inhibition of Ki-67 expression in central and edge region of tumor at 15 to 30 mg/kg, ip administered thrice a week measured after 35 days by immunohistochemical analysis relative to vehicle-treated control; format: functional, organism-based
How it was run: (§5)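 In the A549 nude-mouse xenograft (15 or 30 mg/kg i.p. thrice weekly, vehicle control), end-point tumor sections were incubated overnight at 4 °C with Ki-67 antibody. Detection used an HRP polymer system with hematoxylin-eosin counterstain, and sections were imaged by light microscopy.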

A549 [13] = experiment: Antitumor activity against human A549 cells xenografted in athymic BALB/c nu/nu mouse assessed as change in cell number in central region of tumor at 15 to 30 mg/kg, ip administered thrice a week measured after 35 days by immunohistochemical analysis relative to vehicle-treated control; format: functional, organism-based; how it was run: as §5
A549 [14] = experiment: Antitumor activity against human A549 cells xenografted in athymic BALB/c nu/nu mouse assessed as change in cell number in edge or peripheral region of tumor at 15 to 30 mg/kg, ip administered thrice a week measured after 35 days by immunohistochemical analysis relative to vehicle-treated control; format: functional, organism-based; how it was run: as §5
[15] = molecular target: T1, Histone deacetylase (Homo sapiens); experiment: Inhibition of HDAC in human A549 cells at 1.6 uM after 24 hrs by fluorescence assay; format: cell-based
[16] = molecular target: T1, Histone deacetylase (Homo sapiens); experiment: Inhibition of HDAC in human A549 cells assessed as increase in acetylated histone 3 expression level at 1.6 uM after 24 hrs by western blotting analysis; format: cell-based; how it was run: as §3
A549 [17] = experiment: Antitumor activity against human A549 cells xenografted in athymic BALB/c nu/nu mouse assessed as reduction in tumor weight at 30 mg/kg, ip administered thrice a week measured after 35 days relative to vehicle-treated control; format: functional, organism-based; parameters: dose 30 mg/kg; how it was run: as §4
A549 [18] = experiment: Antiproliferative activity against human A549 cells assessed as shrunken and sharp shape at 0.4 uM after 24 hrs by phase contrast microscopy; format: functional, cell-based; how it was run: as §2

Row | SMILES | IC50 (A549 [1]) [µM] | IC50 [2] [µM] | further results
1 | O=C(NCCSSCCNC(=O)/C(Cc1cc(Cl)cc(Cl)c1)=N/O)/C(Cc1cc(Cl)cc(Cl)c1)=N\O | 2.28 | 2.1 | 
2 | Cc1ccc(C/C(=N/O)C(=O)NCCSSCCNC(=O)/C(Cc2ccc(C)cc2)=N/O)cc1 | 6.09 | 5.63 | 
3 | O=C(NCCSSCCNC(=O)/C(Cc1ccc(OC2CCCC2)cc1)=N/O)/C(Cc1ccc(OC2CCCC2)cc1)=N\O | 1.4 | 5.34 | 
4 | O=C(NCCSCCNC(=O)/C(Cc1ccc(OCc2ccccc2)cc1)=N\O)/C(Cc1ccc(OCc2ccccc2)cc1)=N\O | 2.5 | > 100 | 
5 | O=C(NCCSSCCNC(=O)/C(Cc1ccccc1)=N/O)/C(Cc1ccccc1)=N\O | 6.55 | 6.22 | 
6 | O=C(NCCSSCCNC(=O)/C(Cc1ccc(F)cc1)=N/O)/C(Cc1ccc(F)cc1)=N\O | 3.5 | 3.78 | 
7 | O=C(NCCSSCCNC(=O)/C(Cc1ccc(OCc2ccccc2)cc1)=N/O)/C(Cc1ccc(OCc2ccccc2)cc1)=N\O | 1.12 | 1.57 | 
8 | CCCCOc1ccc(C/C(=N/O)C(=O)NCCSSCCNC(=O)/C(Cc2ccc(OCCCC)cc2)=N/O)cc1 | 41.1 | 23.8 | 
9 | CCOc1ccc(C/C(=N/O)C(=O)NCCSSCCNC(=O)/C(Cc2ccc(OCC)cc2)=N/O)cc1 | 1.37 | 1.61 | 
10 | O=C(NCCSSCCNC(=O)/C(Cc1c2ccccc2cc2ccccc12)=N\O)/C(Cc1c2ccccc2cc2ccccc12)=N\O | 18.5 | 28.4 | 
11 | O=C(NCCSSCCNC(=O)/C(Cc1ccc(Oc2ccccc2)cc1)=N/O)/C(Cc1ccc(Oc2ccccc2)cc1)=N\O | > 100 | 20.4 | 
12 | O=C(NCCSSCCNC(=O)/C(Cc1ccc2ccccc2c1)=N/O)/C(Cc1ccc2ccccc2c1)=N\O | 1.2 | 1.3 | Activity (A549 [3]): Active; Activity (A549 [1]): Dose-dependent effect; Activity (A549 [4]): Dose-dependent effect; inhibition [5]: Dose-dependent effect; inhibition [6]: Dose-dependent effect; Activity (A549 [7]): Dose-dependent effect; Activity (A549 [8]): Dose-dependent effect; inhibition in vivo at 15 mg/kg (A549 [9]): 30.4%; inhibition in vivo at 30 mg/kg (A549 [10]): 47.6%; Activity (A549 [11]): Active; Activity (Mus musculus): Non-toxic; inhibition (A549 [12]): Active; Activity (A549 [13]): inactive; Activity (A549 [14]): Active
13 | O=C(NCCSSCCNC(=O)/C(Cc1cccc2ccccc12)=N/O)/C(Cc1cccc2ccccc12)=N\O | > 100 | > 100 | 
14 | CO/N=C(/Cc1ccc(OC)c(Br)c1)C(=O)NCCSSCCNC(=O)/C(Cc1ccc(OC)c(Br)c1)=N\OC | 9.2 | 10.7 | 
15 | O=C(NCCSSCCNC(=O)/C(Cc1cc(Cl)cc(Cl)c1Cl)=N/O)/C(Cc1cc(Cl)cc(Cl)c1Cl)=N\O | 5.09 | 4.23 | 
16 | O=C(NCCSSCCNC(=O)/C(Cc1ccc(O)c(Br)c1)=N/O)/C(Cc1ccc(O)c(Br)c1)=N/O [PSAMMAPLIN A] | 1.18 | 1.62 | inhibition [15]: Active; inhibition [16]: Active; Activity (A549 [17]): Active
17 | CC(C)(C)c1ccc(C/C(=N/O)C(=O)NCCSSCCNC(=O)/C(Cc2ccc(C(C)(C)C)cc2)=N/O)cc1 | 1.78 | 1.67 | 
18 | O=C(NCCS)/C(Cc1ccc(OCc2ccccc2)cc1)=N\O | 40 | 85.1 | 
19 | O=C(NCCSSCCNC(=O)/C(Cc1ccc(Cl)cc1)=N/O)/C(Cc1ccc(Cl)cc1)=N\O | 2.58 | 2.03 | 
20 | O=C(NCCSSCCNC(=O)/C(Cc1ccc(Cl)c(Cl)c1)=N/O)/C(Cc1ccc(Cl)c(Cl)c1)=N\O | 1.6 | 1.46 | 
21 | COc1ccc(C/C(=N/O)C(=O)NCCSSCCNC(=O)/C(Cc2ccc(OC)cc2)=N/O)cc1 | 2.81 | 4.39 | 
22 | O=C(NCCCCl)/C(Cc1ccc(OCc2ccccc2)cc1)=N\O | > 100 | > 100 | 
23 | CCCOc1ccc(C/C(=N/O)C(=O)NCCSSCCNC(=O)/C(Cc2ccc(OCCC)cc2)=N/O)cc1 | 13.5 | 15.5 | 
24 | CC(/C=C/C(=O)NO)=C\[C@@H](C)C(=O)c1ccc(N(C)C)cc1 |  |  | Activity (A549 [18]): Active
25 | O=C(NCCCl)/C(Cc1ccc(OCc2ccccc2)cc1)=N\O | > 100 | > 100 | 
26 | O=C(NCCSSCCNC(=O)/C(Cc1ccc(Br)cc1)=N/O)/C(Cc1ccc(Br)cc1)=N\O | 5.89 | 7.24 | 
27 | O=C(NCCSSCCNC(=O)/C(Cc1ccc([N+](=O)[O-])cc1)=N/O)/C(Cc1ccc([N+](=O)[O-])cc1)=N\O | 2.66 | 1.8 | 
28 | CO/N=C(/Cc1ccc(OC)cc1)C(=O)NCCSSCCNC(=O)/C(Cc1ccc(OC)cc1)=N\OC | > 100 | > 100 | 
29 | O=C(NCCCCCCNC(=O)/C(Cc1ccc(OCc2ccccc2)cc1)=N\O)/C(Cc1ccc(OCc2ccccc2)cc1)=N\O | 20.1 | > 100 | 
